From ChEMBL document CHEMBL4665798, “Novel Human Urate Transporter 1 Inhibitors as Hypouricemic Drug Candidates with Favorable Druggability” (J Med Chem, 2020) come the findings set out here.

The IC50 is the concentration at which inhibition is half-maximal. As usually defined, the AUC(0-inf) is the area under the concentration-time curve extrapolated to infinity. Read a low AUC(0-inf) as less exposure. One may read the Cmax as the highest concentration seen after dosing. By half-life is commonly meant how long it takes for the measured level to halve. A low value points to fast loss. In general, MRT inf refers to a mean duration of stay, worked out from the concentration-time curve. As a reminder, the bioavailability is dose-corrected exposure relative to a reference, in per cent. Read a high bioavailability as good availability. For orientation: Tmax means the time from dosing to the highest level. Broadly, the AUC(0-t) is the area under the concentration-time curve up to a stated or last time point. A lower AUC(0-t) goes with low exposure.

The target in data set [1] is Voltage-gated inwardly rectifying potassium channel KCNH2 (Homo sapiens, UniProt Q12809). The data set can be described thus: Inhibition of human ERG expressed in HEK293 cells at -80 mV holding potential by whole cell voltage patch clamp assay. The data set is classed as cell-based. The essentials:
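Manual patch clamp on HEK293 cells stably expressing hERG, cultured at least 24 h at 37 °C, 5% CO2. Pipettes 3–5 MΩ. Current stabilized 3 min with vehicle before compound. Compound kept on until peak tail current stable (<5% change) for ~5 sweeps. Cisapride monohydrate used as reference.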
(In patch-clamp work, channel activity is measured electrically.)

The nature of data set [2]: AUC (0 to infinity) in male Kunming mouse at 500 mg/kg, po by LC-MS/MS analysis. The format is ADME, organism-based. As to conditions: in vivo. On the set-up: time infinity, route oral, dose 500 mg/kg. In short, it runs like this:
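Male Kunming mice given oral compound in PEG 400/normal saline (70/30, V/V). Blood from submandibular or saphenous vein into K2EDTA tubes at 0.25 to 72 h. Plasma spun at 3200g near 4 °C, kept -70 °C, precipitated with acetonitrile plus dexamethasone internal standard. Quantified by LC-MS/MS against spiked blank-plasma standard curves.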

Data set [3] in a line: Cmax in male Kunming mouse at 50 mg/kg, po by LC-MS/MS analysis. The format is ADME, organism-based. Further details: route oral, dose 50 mg/kg. As to conditions: in vivo. The essentials: (§1)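 Male Kunming mice, ten in total, split into five groups; single oral dose in PEG 400/normal saline (70/30, v/v). Blood taken from submandibular or saphenous vein into K2EDTA tubes at 0.25, 0.5, 1, 2, 4, 8, 24, 48, 72 h. Plasma spun at about 4 °C and kept at -70 °C. Acetonitrile precipitation with dexamethasone internal standard, then LC-MS/MS against plasma standard curves.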

Data set [4] can be described thus: Half-life in male Kunming mouse at 50 mg/kg, po by LC-MS/MS analysis. The data set is classed as ADME, organism-based. The note with it: in vivo. The essentials: as §1
A short description of data set [5]: AUC (0 to infinity) in male Kunming mouse at 50 mg/kg, po by LC-MS/MS analysis. On the set-up: route oral, time infinity, dose 50 mg/kg. The note with it: in vivo. The data set is classed as ADME, organism-based. In short, it runs like this: as §1
Data set [6] is described as follows: MRT (0 to infinity) in male Kunming mouse at 50 mg/kg, po by LC-MS/MS analysis. The data set is classed as ADME, organism-based. As to conditions: in vivo. The essentials:
as §1

The nature of data set [7]: AUC (0 to infinity) in male Kunming mouse at 2 mg/kg, po by LC-MS/MS analysis. The format is ADME, organism-based. Further details: time infinity, route oral, dose 2 mg/kg. The note with it: in vivo. In short, it runs like this: as §1
Data set [8] can be described thus: Oral bioavailability in Sprague-Dawley rat at 20 mg/kg by LC-MS analysis. The data set is classed as ADME, organism-based. The note with it: in vivo.
Data set [9] is described as follows: Tmax in Sprague-Dawley rat at 20 mg/kg, po by LC-MS analysis. As to conditions: in vivo. The data set is classed as ADME, organism-based.
Data set [10] is described as follows: Half-life in Sprague-Dawley rat at 20 mg/kg, po by LC-MS analysis. The data set is classed as ADME, organism-based. The note with it: in vivo.
A short description of data set [11]: MRT (0 to infinity) in Sprague-Dawley rat at 20 mg/kg, po by LC-MS analysis. The data set is classed as ADME, organism-based. The note with it: in vivo.
A short description of data set [12]: AUC (0 to t) in Sprague-Dawley rat at 20 mg/kg, po by LC-MS analysis. As to conditions: in vivo. On the set-up: dose 20 mg/kg. The data set is classed as ADME, organism-based.
A further data set is filed under the species Rattus norvegicus. The data set can be described thus: Potency index, ratio of lesinurad to test compound for hypouricemic activity in rat model of xanthine/potassium oxonate-induced acute hyperuricemia assessed as decrease in serum uric acid level. The data set is classed as functional.
The nature of data set [13]: Oral bioavailability in Sprague-Dawley rat at 10 mg/kg by LC-MS analysis. The data set is classed as ADME, organism-based. The note with it: in vivo. The essentials:
(§2)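 Male Sprague-Dawley rats, two groups, dosed iv or orally; compound in PEG 400/normal saline (70/30, V/V). Oral blood from sinus jugularis at 5 min to 24 h, plasma by centrifugation at 2200 g, stored -20 °C. Plasma with internal standard precipitated by methanol, quantified by LC-MS against spiked blank-plasma standard curves. Mean ± SD, n = 5.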

The nature of data set [14]: Cmax in Sprague-Dawley rat at 10 mg/kg, po by LC-MS analysis. The format is ADME, organism-based. On the set-up: route oral, dose 10 mg/kg. The note with it: in vivo. The essentials:
as §2

Data set [15] can be described thus: AUC (0 to infinity) in Sprague-Dawley rat at 10 mg/kg, po by LC-MS analysis. The data set is classed as ADME, organism-based. Further details: time infinity, route oral, dose 10 mg/kg. The note with it: in vivo. In short, it runs like this: as §2
Data set [16] can be described thus: AUC (0 to t) in Sprague-Dawley rat at 10 mg/kg, po by LC-MS analysis. The data set is classed as ADME, organism-based. The note with it: in vivo. On the set-up: dose 10 mg/kg. The essentials: as §2
Data set [17] has as its target T1, Solute carrier family 2, facilitated glucose transporter member 9 (Homo sapiens, UniProt Q9NRM0).
T1 sequence (Q9NRM0 whole entry): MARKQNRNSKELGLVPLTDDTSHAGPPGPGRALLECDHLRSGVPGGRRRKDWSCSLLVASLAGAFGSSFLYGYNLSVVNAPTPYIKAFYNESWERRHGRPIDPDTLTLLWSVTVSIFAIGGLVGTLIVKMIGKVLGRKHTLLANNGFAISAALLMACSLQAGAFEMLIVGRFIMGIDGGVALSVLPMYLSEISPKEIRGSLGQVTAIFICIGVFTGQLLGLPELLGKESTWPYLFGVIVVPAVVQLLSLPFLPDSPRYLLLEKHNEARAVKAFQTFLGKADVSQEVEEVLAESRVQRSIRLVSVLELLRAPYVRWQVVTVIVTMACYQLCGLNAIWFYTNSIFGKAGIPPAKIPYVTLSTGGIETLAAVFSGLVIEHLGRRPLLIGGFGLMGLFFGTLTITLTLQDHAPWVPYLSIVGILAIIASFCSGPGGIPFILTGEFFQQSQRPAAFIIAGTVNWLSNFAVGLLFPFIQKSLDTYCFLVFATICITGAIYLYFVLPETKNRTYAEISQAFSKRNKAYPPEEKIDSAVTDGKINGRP
The data set can be described thus: Inhibition of GLUT9 (unknown origin).

Voltage-gated inwardly rectifying potassium channel KCNH2, sequence (Q12809 whole entry): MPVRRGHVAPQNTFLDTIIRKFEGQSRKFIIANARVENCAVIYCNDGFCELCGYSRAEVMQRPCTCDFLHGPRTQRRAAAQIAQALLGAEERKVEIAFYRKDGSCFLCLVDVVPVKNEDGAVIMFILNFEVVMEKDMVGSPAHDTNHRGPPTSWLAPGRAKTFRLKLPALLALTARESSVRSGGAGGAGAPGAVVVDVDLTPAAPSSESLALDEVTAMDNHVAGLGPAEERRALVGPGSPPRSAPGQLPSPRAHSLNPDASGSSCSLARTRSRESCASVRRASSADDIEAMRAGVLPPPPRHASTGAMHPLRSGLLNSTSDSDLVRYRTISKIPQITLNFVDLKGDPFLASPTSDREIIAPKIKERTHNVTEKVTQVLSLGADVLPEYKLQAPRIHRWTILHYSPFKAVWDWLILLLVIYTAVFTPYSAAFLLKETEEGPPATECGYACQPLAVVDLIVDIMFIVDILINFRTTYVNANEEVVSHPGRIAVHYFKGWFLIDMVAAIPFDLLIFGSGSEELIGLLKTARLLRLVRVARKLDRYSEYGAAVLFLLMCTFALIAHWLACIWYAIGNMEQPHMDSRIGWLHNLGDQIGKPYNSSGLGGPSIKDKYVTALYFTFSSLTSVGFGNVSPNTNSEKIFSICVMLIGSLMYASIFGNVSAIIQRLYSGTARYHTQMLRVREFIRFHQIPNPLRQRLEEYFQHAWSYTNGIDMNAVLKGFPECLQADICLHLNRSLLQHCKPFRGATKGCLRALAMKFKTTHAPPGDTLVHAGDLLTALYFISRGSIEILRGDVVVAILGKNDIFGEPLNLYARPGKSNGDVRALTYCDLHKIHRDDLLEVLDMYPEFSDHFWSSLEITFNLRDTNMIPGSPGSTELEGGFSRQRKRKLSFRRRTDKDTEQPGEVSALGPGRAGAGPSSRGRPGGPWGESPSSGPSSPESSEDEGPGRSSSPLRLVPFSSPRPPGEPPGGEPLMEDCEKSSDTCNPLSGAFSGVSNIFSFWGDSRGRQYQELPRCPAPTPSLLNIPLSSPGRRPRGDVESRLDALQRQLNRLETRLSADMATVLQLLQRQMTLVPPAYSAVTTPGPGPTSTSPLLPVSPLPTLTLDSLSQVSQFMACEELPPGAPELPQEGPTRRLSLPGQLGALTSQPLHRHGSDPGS

In turn, `CC(Sc1nc2ncccc2n1-c1ccc(C2CC2)c2ccccc12)C(=O)O` (racemic) showed an IC50 in data set [1] of more than 30 µM. Besides, the figures for the AUC(0-inf) in data set [2], in [5] and in data set [7] were 2960 µg·h/mL, 335 µg·h/mL and 13 µg·h/mL, respectively. The same compound returned a Cmax in data set [3] of 37900 ng/mL. Also, the half-life in [4] was 7.06 h; in data set [10] it was 3.4 h. Moreover, the MRT inf in data set [6] was determined as 6.16 h; in data set [11], 5.3 h. In data set [8], this compound registered a bioavailability of 76.3%. Further, in data set [9], the Tmax was 2 h. This compound displayed an AUC(0-t) in data set [12] of 53.2 µg·h/mL. In addition, the Ratio in the data set filed under Rattus norvegicus is 1.6.
For the compound `O=C(CSc1nnc(Br)n1-c1ccc(C2CC2)c2ccccc12)NS(=O)(=O)c1ccc(Br)cc1`, the bioavailability in data set [13] came out at 63.4%. In data set [14], the peak level (Cmax) was 3400 ng/mL. In data set [15], this compound gave an AUC(0-inf) of 19.6 µg·h/mL. Also, the AUC(0-t) in data set [16] was determined as 19.4 µg·h/mL. The IC50 in data set [17] is 31.7 µM.
